Screening results (PubChem BioAssay)
UBC9 SUMO inh = inhibitors of human SUMOylation (UBC9); P63279; HTRF SUMOylation assay, SAE1/SAE2 + UBC9, in vitro; inhibition, % at 35 µM; 0.36% of 290,000 active; in the data active = inhibition above about 50%, passing the limit was not always enough
Target sequence (P63279 whole entry, looked up): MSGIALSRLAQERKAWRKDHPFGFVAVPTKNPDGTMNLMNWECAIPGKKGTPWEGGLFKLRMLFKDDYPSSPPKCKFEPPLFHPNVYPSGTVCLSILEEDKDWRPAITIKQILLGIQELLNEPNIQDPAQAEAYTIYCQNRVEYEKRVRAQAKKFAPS
CTSL1 counter = counter-screen for PFM18AAP inhibitors: inhibitors of F. hepatica cathepsin L1; inhibition, % at 5.96 µM; 0.49% of 300,000 active; AID 1906; recombinant F. hepatica cathepsin L1, Z-Leu-Arg-MCA fluorescence;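 active = inhibition above the mean of all tested compounds plus 3 SD, set per screening campaign, cut at about 17% in these data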;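 also: 0% = plate median of test compound wells and 100% = 1 µM Z-Phe-Ala-diazomethylketone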
Neddylation inh = inhibitors of human cullin neddylation; P61081+Q13564; TR-FRET cullin neddylation, biochemical; inhibition, % at 25 µM; 0.58% of 360,000 active; AID 651699; in the data active = inhibition above about 36%
UCH37 inh = inhibitors of human deubiquitinating enzyme UCH37; Q9Y5K5; AID 588478; inhibition, % (test concentration not listed); purified proteasome/UCH37, Ub-AMC cleavage fluorescence; 0.33% of 330,000 active;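 active = mean inhibition over replicate wells above about 20%, limit read from the data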;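 also: 0% = compound-free wells with enzyme and 100% = wells lacking proteasome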
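Schedule: 30 min plus 25 min, room temperature / Material: human UCH37 within purified proteasomes / Technique: AMC fluorescence intensity at 355/460 nm / Buffer or medium: pH 7.4 Tris-HCl (50 mM) with ovalbumin, ATP-MgCl2, DTT / Controls: wells without proteasome as full block, compound-free enzyme plus substrate as uninhibited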
* = called active by the depositor; / = no result given. Compounds with a hit are over-represented: about 1.4% of the library has one in this group of screens.

SMILES | UBC9 SUMO inh | CTSL1 counter | Neddylation inh | UCH37 inh
COc1cc(NC(=O)CCc2nnc3ccc(N4CCN(c5cccc(OC)c5)CC4)nn23)cc(OC)c1 | -1 | 66* | -491 | -7
CCOc1ccc(NC(=S)Nc2ccc3nsnc3c2)cc1 | 96 | 110* | -33 | 14
CCC(=O)NN=c1sc2ccccc2n1C | / | / | / | -1
CCN(CC)c1nc(N)c2c(N)nc3c(c2c1C#N)CC(c1ccccc1)O3 (stereo not given) | 11 | 2 | 26 | -172
Cc1ccc(C(=O)N/C(=C/c2ccco2)C(=O)OCN2C(=O)c3ccccc3C2=O)cc1 | 19 | 43* | -25 | 5
CN(C(=O)CSc1nnc(Cc2ccccc2F)n1N)C1CCS(=O)(=O)C1 (stereo not given) | 14 | -2 | 8 | 1
O=S(=O)(O)c1ccc(O)c2cc(Nc3ccccc3)ccc12 | / | / | 37 | 1
COc1ccc(NC(=O)C(=O)N/N=C\c2ccc(CNC(=O)C(=O)Nc3ccc(C)c(C)c3)o2)c(OC)c1 | 58* | 5 | / | /
O=C(O)c1cc(N=Cc2c(O)c3ccccc3oc2=O)ccc1O | 32 | / | 43* | -65
COC1=CC(=O)C[C@@H](C)[C@]12Oc1c(Cl)c(OC)cc(OC)c1C2=O | 15 | -2 | 46* | -7
CC(C)(C)S(=O)(=O)N1C[C@@H]2CC/C=C\C/C(c3ccccc3)=C\2[C@H]1CCO | / | / | 6 | 20*
CC(=O)Oc1oc(-c2ccccc2)nc1C=Nc1ccccc1 | 16 | 26* | -3 | 2
Cc1ccc([C@@H]2[C@@H]3C(=O)N(C)C(=O)[C@@H]3[C@]3(C)C(=O)N(Cc4ccccn4)CC(=O)N23)o1 | 0 | 4 | -17 | 3
O=[N+]([O-])c1ccc(Oc2ccc(S(=O)(=O)Nc3ccccc3)cc2)cc1 | -14 | -1 | -22 | -14
NC(=S)NC1CCS(=O)(=O)C1 (stereo not given) | -4 | 24* | 2 | 4
O=C(COc1cccc2cccnc12)NN=C1SCC(=O)N1Cc1ccco1 | / | / | / | 1
O=C(CSc1ccccc1)NCC1(N2CCCCC2)CCCCC1 | / | 60* | 5 | 2
CC(=O)Nc1cccc(C(C)=NNC(=S)NC(C)C)c1 | / | / | / | 2
Cc1ccc(N2/C(=N/c3nc(C)cc(C)n3)NC(=O)CC2C(=O)O)cc1 (stereo not given) | 9 | -2 | -10 | -2
NC(=NO)C1COc2ccccc2O1 (stereo not given) | / | / | / | 2
Fc1ccc(NC(=S)Nc2cccc3cnccc23)cc1 | 98 | -1 | -33 | 1
Cc1oc2c(c(C)cc3oc(=O)c(CC(=O)NCC(=O)NCC(=O)NCC(C)O)c(C)c32)c1C (stereo not given) | 60* | / | / | -215
O=C(O)CCn1c(-c2ccccc2)cc2ccccc21 | -5 | 0 | 50* | -6
CC(C)Oc1ccccc1C=NNC(=O)C1CCCC1 | / | / | / | 5
COc1ccc(C(=O)NNC(=O)C(NC(=O)c2ccccc2NC(=O)c2ccco2)C(C)C)cc1 (stereo not given) | 44 | -1 | / | 2
SMILES | UBC9 SUMO inh | CTSL1 counter | Neddylation inh | UCH37 inh
COc1ccccc1Oc1coc2c(CN(C)C)c(O)ccc2c1=O | 38 | 4 | / | -170
CN(c1ccc(C(=O)Nc2ccc3c(c2)OCCO3)cc1)S(C)(=O)=O | -3 | -4 | 5 | 1
CCN(CC(=O)NCc1cccs1)C(=O)/C=C/c1ccc(OC)c(OC)c1 | / | 3 | 23 | -24
Cc1cc(CNC(=O)c2cccnc2Cl)c2ccccc2n1 | 24 | 18* | 1 | 1
COC(=O)C1CCCN1S(=O)(=O)c1ccc([N+](=O)[O-])cc1 (stereo not given) | 1 | 53* | -19 | 1
N#CC(=NNc1ccc(S(=O)(=O)N2CCCCCC2)cc1)C(N)=S | / | / | / | 9
N#Cc1ccc(/C=C2\CCCCn3c2nc2cc(C(=O)O)ccc2c3=O)cc1 | 8 | 0 | -13 | 4
Cc1[nH]n(C(N)=S)c(=O)c1C(c1ccccc1)C(C#N)C#N (stereo not given) | -6 | 1 | -1 | 5
CCC(C)S(=O)(=O)c1snnc1C (stereo not given) | 9 | -2 | 0 | 31*
CC1CCCC(=NNS(=O)(=O)c2ccccc2)C1 (stereo not given) | / | / | / | 3
O=C(NNC(=O)c1ccc(NC(=O)c2ccccc2)cc1)c1ccc(F)cc1 | 16 | 1 | -7 | -3
CC(=O)NS(=O)(=O)c1ccc(Nc2ccc([N+](=O)[O-])c3nonc23)cc1 | -8 | 2 | -41 | 25*
Nc1ccc2c(c1)Cc1cc([N+](=O)[O-])ccc1-2 | 10 | 2 | -32 | 29*
Cc1ccc(C)c(NC(=O)CSc2nc3nc(-c4cccs4)cc(C(F)(F)F)c3c(=O)[nH]2)c1 | 28 | 5 | 26 | -136
CC(=NNC(=O)c1nn(C)cc1Br)c1cccc(NC(=O)C(C)(C)C)c1 | / | / | / | 1
O=C(O)c1ccc(C=NN2CCN(c3ccccc3)CC2)cc1 | / | / | / | 2
COc1ccc(-c2ccc(SCC(=O)NCc3ccco3)nn2)cc1 | 11 | 0 | 13 | 2
